Reference: PubChem BioAssay AID488897 (Broad Institute, 2010)
Results filed as inconclusive are left out. The source made the active and inactive calls.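 The calls were made as follows: active = fitted half-maximal concentration for caspase signal rise at or below the highest valid tested dose; inconclusive = flat fit at 30 to 70% of control, or poor fit; inactive = the rest.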

System: MEF A1-2A-tBid cells, caspase 3/7 luminescence, 3 h
Test: caspase activation in A1/tBid-expressing MEFs, dose response, A1 inhibitor project, cell-based, tBid as inducer, caspase 3/7 luminescence, dry powder (AID 488897)
Conditions: not given
Procedure, shortened: (§1)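 Assay system: mouse embryonic fibroblasts co-expressing A1-2A-tBid, primed by tBid. Quantity: 2500 cells per well. Detection: Caspase-Glo 3/7 luminescence. Timing: 3 h compound exposure at 37 °C, 1 h room-temperature detection. Doses: dose-response series, pin-transferred. Evaluation: caspase activation from luminescence increase. Medium: TSA added at seeding.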

Which AC50 does the source give for `O=C(Oc1cccc(/C=N/Nc2nc(Nc3ccccc3)nc(N3CCOCC3)n2)c1)c1ccco1` here?
Its AC50 is 17.6 µM.

For `CC(=O)OC(C)(C)/C=C/C(=O)[C@](C)(O)C1[C@H](O)C[C@@]2(C)C3CC=C4C(C[C@H](O)C(=O)C4(C)C)[C@]3(C)C(=O)C[C@]12C` (stereo partly drawn), which AC50 is on record?
The AC50 was > 150 µM (inactive).

Which AC50 does the source give for `Cn1c(=NC(=O)CCl)sc2ccccc21` here?
The AC50 was 3.22 µM.

For `Cc1c(C=O)c(C=O)c(C)n1Cc1ccccc1`, which AC50 is on record?
The AC50 was 6.11 µM.

For `CC(C)(C)n1nc(-c2ccc(Cl)cc2)c2c(N)ncnc21`, which AC50 is on record?
The AC50 was > 150 µM (inactive).

For `O=C(CCl)N=c1sccn1Cc1ccccc1Cl`, which AC50 is on record?
Its AC50 is 1.93 µM.

For `C=C1[C@@H](C)[C@H]2[C@H](Cc3ccccc3)NC(=O)[C@]23OC(=O)/C=C\[C@H](O)CCC[C@@H](C)C/C=C/[C@H]3[C@@H]1O`, which AC50 is on record?
Its AC50 is 12.7 µM.

Which AC50 does the source give for `Cc1ccc(CS(=O)(=O)c2ncc(Cl)c(C(=O)Nc3nnc(C(C)C)s3)n2)cc1` here?
Its AC50 is > 46 µM (inactive).

Which AC50 does the source give for `CCc1nnc(NC(=O)c2nc(S(=O)(=O)Cc3ccccc3)ncc2Cl)s1` here?
Its AC50 is > 68 µM (inactive).

With `Cc1ccc(Sc2c([N+](=O)[O-])c(=O)n(C)c3ccccc23)cc1` as the compound, how does the AC50 read?
The AC50 was 18.1 µM.

With `Nc1nc(F)nc2c1ncn2[C@@H]1O[C@H](CO)[C@@H](O)[C@H]1O` as the compound, how does the AC50 read?
The AC50 was 2.35 µM.

Which AC50 does the source give for `C/C1=C/C(=O)O[C@@H]2C[C@@H](CC[C@H](C)/C=C\CC1)O[C@@](O)(C1CSC(=O)N1)C2` (stereo partly drawn) here?
Its AC50 is 0.695 µM.

For `Cc1cccc(CS(=O)(=O)c2ncc(Cl)c(C(=O)Nc3nnc(C(C)C)s3)n2)c1`, which AC50 is on record?
The AC50 was > 46 µM (inactive).

For `Cc1c(CCOC(=O)c2ccc(N3CCOCC3)c([N+](=O)[O-])c2)sc[n+]1CC#N`, which AC50 is on record?
The AC50 was 16.7 µM.

With `Cc1cccc(NC(=O)/C(C#N)=C/c2cn(CC(=O)NCc3ccco3)c3ccccc23)c1` as the compound, how does the AC50 read?
Its AC50 is 7.59 µM.

For `CCOC(=O)CSC1=N/C(=C/c2ccc(-n3cncn3)cc2)C(=O)N1C(C)=O`, which AC50 is on record?
The AC50 was 9.07 µM.

For `CC(=O)N[C@H]1[C@H](O[C@H]2CC[C@@]3(C)C(CC[C@]4(C)C3CC=C3[C@@H]5CC(C)(C)CC[C@]5(C(=O)OC5OCC(O)C(O)C5O)C(O)C[C@]34C)C2(C)C)O[C@H](COC2OCC(O)C(OC3OCC(O)C(O)C3O)C2O)[C@@H](O[C@@H]2O[C@@H](C)[C@H](O)[C@@H](O)[C@H]2O[C@@H]2O[C@@H](C)[C@H](O)[C@@H](O)[C@H]2O)[C@@H]1O` (stereo partly drawn), which AC50 is on record?
The AC50 was 12.2 µM.

For `COc1cccc(C(=O)C(C#N)=C(SC)SC)c1`, which AC50 is on record?
The AC50 was 2.71 µM.

Which AC50 does the source give for `CCc1cc2c(=O)c(-c3cnn(-c4ccccc4)c3)c(C)oc2cc1OCC(=O)Nc1cccc(C)c1` here?
The AC50 was > 100 µM (inactive).

For `Cc1cc(C(=O)CCl)c(C)n1CCc1ccc(Cl)cc1`, which AC50 is on record?
Its AC50 is 8.01 µM.

For `COc1ccc(N(C(=O)CCl)C(C(=O)NCCc2ccccc2)c2cccs2)cc1Cl` (stereo not drawn), which AC50 is on record?
The AC50 was > 150 µM (inactive).

System: not listed separately
Test: as above
Conditions: MEF A1-2A-tBid cells, caspase 3/7 luminescence, 3 h; at 150 µM (top of the series)
Procedure, shortened: as §1

Which caspase activation does the source give for `C=C1[C@@H](C)[C@H]2[C@H](Cc3ccccc3)NC(=O)[C@]23[C@H](OC(C)=O)/C=C/[C@](C)(O)C(=O)[C@@H](C)C/C=C/[C@H]3[C@@H]1O` here?
The caspase activation was 0.731% (inactive).

With `COc1cc(/C=C(/C#N)c2nc3ccccc3[nH]2)ccc1OCC(=O)Nc1ccccc1C(C)C` as the compound, how does the caspase activation read?
The caspase activation was 1.39% (inactive).
